High-throughput results (PubChem)
Compounds with a hit are over-represented: about 1.1% of the library has one in this group of screens.
PMI act hi M6P = PMI (human) activation, high substrate; coupled PMI enzyme assay, resazurin fluorescence, 20 min; stronger effect = higher value; 1 = untreated enzyme, 0 = substrate-free blank; actives 0.34% (n = 190,000); AID 1216; activation factor at 20 µM;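 active means activation factor of 2 or more at 20 µM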
Target sequence (P34949 whole entry, looked up): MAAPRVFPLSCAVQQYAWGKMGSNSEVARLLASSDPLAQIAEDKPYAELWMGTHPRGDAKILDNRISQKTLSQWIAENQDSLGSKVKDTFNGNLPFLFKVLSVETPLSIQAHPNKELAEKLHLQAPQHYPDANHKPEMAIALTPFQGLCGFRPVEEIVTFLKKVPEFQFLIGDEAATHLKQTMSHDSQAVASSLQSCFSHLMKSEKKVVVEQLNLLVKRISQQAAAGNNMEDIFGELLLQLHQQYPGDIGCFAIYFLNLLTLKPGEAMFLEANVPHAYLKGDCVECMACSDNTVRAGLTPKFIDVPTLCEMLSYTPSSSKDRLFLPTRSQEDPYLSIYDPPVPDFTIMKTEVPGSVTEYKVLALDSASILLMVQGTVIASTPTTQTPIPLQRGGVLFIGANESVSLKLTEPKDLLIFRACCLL
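Material: human phosphomannose isomerase with PGI, G6PDH, diaphorase coupling enzymes; amount: PMI at 15 ng/mL final; also added: Mannose-6-phosphate 1.0 mM (near-saturating) plus 0.22 mM NADP+; incubation: enzyme reaction with compound 20 min at room temperature; signal: resorufin fluorescence (Ex 544/Em 590 nm) from resazurin via diaphorase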
G6PDH CS = counter-screen for G6PDH assay hits: L. mesenteroides G6PDH inhibition; Purified L. mesenteroides G6PDH, diaphorase/resazurin coupled fluorescence, 45 min; inhibition, % at 5 µM; actives 0.12% (n = 200,000); in the data active means inhibition above about 50%
PMI act = increases human mannose-6-phosphate isomerase activity | P34949 | purified human PMI, coupled resazurin fluorescence, 20 min; stronger effect = higher value; 1 = vehicle control, 0 substrate-free wells | activation factor at 20 µM | actives 0.005% (n = 190,000) | AID 1214;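 active means activation factor of 2 or more at 20 µM, relative to plate controls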
Diaph inh CS = inhibits diaphorase or chemically oxidizes, flagging diaphorase assay artifacts; diaphorase resazurin-to-resorufin fluorescence, NADH, 16 min; bacterial (C. kluyveri) enzyme, not human; inhibition, % at 20 µM; actives 0.69% (n = 190,000); AID 1217;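 active means primary screen inhibition at 20 µM above a set limit, cut at about 50% in these data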;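 further: plate controls were DMSO with full reaction for no effect and wells lacking NADH for full effect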
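Benchmarks: positive control wells lacking NADH, neutral wells with DMSO only. System: bacterial diaphorase enzyme (C. kluyveri). Input: 0.14 U/mL diaphorase, enzyme working solution. Detection: resorufin fluorescence, excitation 544 nm, emission 590 nm. Times: 16-min room-temperature incubation before reading.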
Diaphorase act = counter-screen for diaphorase-based assays: diaphorase activators and chemical reducers; Diaphorase/resazurin coupled assay, resorufin fluorescence, 16 min; stronger effect = higher value; 1 = vehicle wells, 0 = NADH-free wells; actives 0.005% (n = 190,000); activation factor at 20 µM; AID 1229;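 active means diaphorase activity raised at least twofold by the compound at 20 µM; inactive means activation factor below 2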
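Assay system: bacterial diaphorase enzyme (C. kluyveri) / Input: enzyme 0.07 U/mL final / Medium: 50 mM HEPES pH 7.4 with 4.542 mM MgCl2, 0.005% Tween 20 / Doses: single compound dose of 20 µM, 1% DMSO final / Incubation: 16 min enzyme reaction, ambient temperature / Signal: fluorescence, excitation 544 nm and emission 590 nm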
An asterisk follows results filed as active.

SMILES | PMI act hi M6P | G6PDH CS | PMI act | Diaph inh CS | Diaphorase act
CCOCCCNC(=O)CCCOc1ccccc1 | 1 | 2 | 1 | 11 | 0.9
CCC(C)C(NC(=O)OC(C)(C)C)C(=O)NC(C)C(N)=O (stereo not given) | 1 | 0 | 1 | 8 | 0.9
O=C(NN1C(=O)c2ccc(-c3ccc4c(c3)C(=O)N(NC(=O)c3cccnc3)C4=O)cc2C1=O)c1cccnc1 | 1.1 | 1 | 1.1 | 2 | 1
COc1cc(NC(=O)COC(C)=O)c(C)cc1[N+](=O)[O-] | 1.1 | -6 | 1 | 3 | 1
N#Cc1c(NC(=O)C2CC(Cl)=CCC2C(=O)O)sc2c1CCCC2 (stereo not given) | 1 | 14 | 1 | -8 | 1.1
CCC(C)N(C(=O)Cn1nnc2ccccc21)C(C(=O)Nc1ccc(F)cc1)c1cccc(OC)c1 (stereo not given) | 0.9 | 7 | 0.9 | 20 | 0.8
Cc1ccc(CSC2=NCCN2C(=O)c2ccc(S(=O)(=O)N(C)C)cc2)cc1 | 1 | 2 | 1 | 15 | 0.8
COc1ccc(OC)c2[nH]c(=O)c(CCNC(=O)c3ccc(S(=O)(=O)N4CCCC4)cc3)cc12 | 0.8 | 5 | 0.8 | 51* | 0.5
CC(=O)NC(c1ccc(Cl)cc1)c1c(O)ccc2ccc(O)cc12 (stereo not given) | 0.3 | 54* | 0.7 | 26 | 0.7
c1ccc(CCc2nc3ccccc3[nH]2)cc1 | 1.1 | 16 | 1 | 8 | 0.9
CCOC(=O)C1CCCN(c2c(NCCN3CCCCC3C)c(=O)c2=O)C1 (stereo not given) | 0.9 | -10 | 0.9 | 21 | 0.8
COc1cc2c(cc1OC)CN(Cc1cc(OC)c(O)c(OC)c1)CC2 | 0.3 | 53* | 0.8 | 26 | 0.7
O=C(NC1CCCC1)c1ccc2nc(-c3ccco3)c(-c3ccco3)nc2c1 | 0.8 | 19 | 1 | 80* | 0.2
CC(=O)Nc1ccc(S(=O)(=O)NC2(C(F)(F)F)N=C(c3ccccc3)NC2=O)cc1 (stereo not given) | 0.9 | 7 | 0.9 | 2 | 1
COC(=O)C1C/C(=N\NS(=O)(=O)c2ccc(C)cc2)c2ccsc2C1 (stereo not given) | 1 | 1 | 1 | 11 | 0.9
CC1(C)Cc2c(C#N)c(N3CCCC3)nc(-c3ccco3)c2CO1 | 1 | 0 | 1.1 | 55* | 0.5
COc1cccc(/C=N/Nc2ccc(S(=O)(=O)O)cc2)c1O | 2.1* | 13 | 1.4 | 11 | 0.9
CCC(=O)NC(c1cccs1)c1cc([N+](=O)[O-])c2cccnc2c1O (stereo not given) | 0.6 | 38 | 1 | 31 | 0.7
CCCCCCC1(C)NC(=S)N(c2ccccc2)N1 (stereo not given) | 3* | 3 | 1.9 | 7 | 0.9
O=C(O)C1OC(Oc2c(-c3ccc(O)c(O)c3)oc3cc(O)cc(O)c3c2=O)C(O)C(O)C1O (stereo not given) | 1 | 36 | 0.8 | 55* | 0.5
COc1ccc(N(CC(=O)Nc2ccccc2F)S(=O)(=O)c2ccc(C)c([N+](=O)[O-])c2)cc1 | 1 | 11 | 1 | 2 | 1
O=[N+]([O-])c1ccccc1/C=C/C=N/n1c(-c2ccc(Cl)cc2)n[nH]c1=S | 1.2 | -1 | 1.3 | 22 | 0.8
N/C(COc1ncn(-c2ccccc2)n1)=N\S(=O)(=O)c1ccc(Cl)cc1Cl | 0.9 | 12 | 0.9 | 61* | 0.4
O=C(Nc1ccccc1N1CCCC1)c1ccc(Br)o1 | 2.1* | 9 | 1.6 | 0 | 1
O=C(O)C(O)Cc1c[nH]c2ccccc12 (stereo not given) | 1.1 | 2 | 1.1 | 4 | 1
SMILES | PMI act hi M6P | G6PDH CS | PMI act | Diaph inh CS | Diaphorase act
O=[N+]([O-])c1cc2oc3c(c2c(C=NCc2ccncc2)c1O)CCCC3 | 0.5 | 0 | 0.7 | 56* | 0.4
Nc1ccc(N2CCCCC2)cc1N1CCCCC1 | 0.5 | 6 | 0.4 | 57* | 0.4
Cc1cccc(C=Nc2ccc3c4c(cccc24)CC3)c1O | 0.5 | -27 | 0.6 | 21 | 0.8
COc1ccc(C2C(C(=O)OCC3CCCO3)=C(C)NC3=C2C(=O)CC(c2ccco2)C3)cc1O (stereo not given) | 0.9 | 4 | 0.9 | 14 | 0.9
CCCc1nnc(SCC(=O)N2CCCCC2C)n1CCOC (stereo not given) | 1 | 9 | 1 | 15 | 0.8
CCc1ccc(NC(=O)CCNS(=O)(=O)c2cccc3nsnc23)cc1 | 0.9 | -8 | 1 | 15 | 0.8
